Assay results reported in article PMC6387680 (Leukemia & lymphoma, 2011).
Where “and” joins values, the source holds several entries; their conditions need not be identical. Equal values may be shown once.

How the values were obtained:
[1] = system: lymphocyte count; settings: associated with decreasing lymph node size; cited from earlier work
[2] = system: patients with relapsed lymphoma or CLL; test: Toxicity of cycle 1 UCN-01 alone; type: in vivo, human
[3] = Plasma UCN-01 pharmacokinetics; type: in vivo, human
[4] = system: absolute lymphocyte count (ALC); test: Absolute lymphocyte count after UCN-01; type: in vivo, human
[5] = system: Neoplastic B cells; test: In vivo apoptosis by annexin V-FITC flow cytometry of peripheral blood; set-up: species or system human; settings: for Peak value of apoptosis (annexin V-positive cells): CLL patient; for apoptotic B cells positive for CD19 and annexin V: time point not stated
In short: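 Peripheral blood was stained within 12 h of collection. Erythrocytes were lysed (150 mM NH4Cl, 10 mM KHCO3, 0.1 mM EDTA; 10 min, room temperature), spun 500 × g for 15 min and washed twice in PBS/0.1% NaN3. Cells were co-stained 30 min with annexin V-FITC plus tumour-marker antibodies (CD19, CD5 for CLL). Four-colour flow, ≥5000 lymphocytes per tube. Controls were thawed lymphocytes (positive) and fresh whole blood (negative).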

[6] = system: patients with refractory neoplasms; settings: cited from earlier work
[7] = system: patients with refractory solid tumors; settings: 24 patients; cited from earlier work
[8] = cycle 1 UCN-01 alone, n (%) of 18 patients
[9] = human, plasma, iv, 45 mg/m^2/day
[10] = median, n=15, cycle 1, 72 h IV infusion at 45 mg/m^2/day

CC[C@H](Nc1ncnc2[nH]cnc12)c1nc2cccc(F)c2c(=O)n1-c1ccccc1 [CAL-101]
patients with an increase in lymphocyte count [1]: 60%

CN[C@@H]1C[C@H]2O[C@@](C)([C@@H]1OC)n1c3ccccc3c3c4c(c5c6ccccc6n2c5c31)C(=O)N[C@@H]4O [UCN-01, 7-hydroxystaurosporine]
grade 4 hyperuricemia, patients ([2]; among the three patients with tumor lysis syndrome): three | Single episodes of grade 2 toxicities ([2]; cycle 1 UCN-01 alone): an elevated bicarbonate level, circulation cardiac-other, constipation, an elevated CPK, depression, dyspepsia, pruritus, and taste disturbance | grade 3 toxicities that occurred one time during cycle 1 ([2]; cycle 1 UCN-01 alone): isolated elevated SGPT and one episode of febrile neutropenia | Amylase, grade 2 or 3 toxicity [2, 8]: 2(11%) | Creatinine, grade 2 or 3 toxicity [2, 8]: 4(22%) | Headache, grade 2 or 3 toxicity [2, 8]: 8(44%) | Hemoglobin, grade 2 or 3 toxicity [2, 8]: 6(33%) | Hyperglycemia, grade 2 or 3 toxicity [2, 8]: 12(67%) | Hypermagnesemia, grade 2 or 3 toxicity [2, 8]: 3(16%) | Hypoalbuminemia, grade 2 or 3 toxicity [2, 8]: 2(11%) | Hypocalcemia, grade 2 or 3 toxicity [2, 8]: 6(33%) | Hyponatremia, grade 2 or 3 toxicity [2, 8]: 2(11%) | Hypoxia, grade 2 or 3 toxicity [2, 8]: 6(33%) | Inf w/o neut (infection without neutropenia), grade 2 or 3 toxicity [2, 8]: 2(11%) | Leukopenia, grade 2 or 3 toxicity [2, 8]: 3(16%) | Lymphopenia, grade 2 or 3 toxicity [2, 8]: 5(27%) | Myalgia, grade 2 or 3 toxicity [2, 8]: 2(11%) | Nausea, grade 2 or 3 toxicity [2, 8]: 8(44%) | Neutropenia, grade 2 or 3 toxicity [2, 8]: 4(22%) | Rash/desquamation, grade 2 or 3 toxicity [2, 8]: 2(11%) | SGOT (AST), grade 2 or 3 toxicity [2, 8]: 3(16%) | Stomatitis, grade 2 or 3 toxicity [2, 8]: 3(16%) | Sup/vnt arrh (supraventricular arrhythmia), grade 2 or 3 toxicity [2, 8]: 2(11%) | Trans prbcs (transfused packed red blood cells), grade 2 or 3 toxicity [2, 8]: 3(16%) | Tumor lysis, grade 2 or 3 toxicity [2, 8]: 3(16%) | Vomiting, grade 2 or 3 toxicity [2, 8]: 4(22%) | tumor lysis syndrome (grade 3, CTCAE v2), patients ([2]; in vivo): Three | Hypocalcemia (grade 2), patients ([2]; six patients): 33% | creatinine peak ([2]; tumor lysis patients with renal dysfunction): 2.1 mg/dL | serum blood urea nitrogen [BUN] peak ([2]; two tumor lysis patients with renal dysfunction): 66 mg/dL and 40 mg/dL | difference in UCN-01 CLtot between cycle 1 (without FAMP) and cycle 2 (with FAMP) ([3]; five evaluable patients, paired t-test p = 0.27): no intra-individual difference | Vd ([3]; human, plasma, intravenous, 45 mg/m^2/day): 3 to 18 L | AUC(0-inf) [3, 9]: 7260 µg·h/mL | Cmax [3, 9]: 16700 ng/mL | VλZ [3, 10]: 7.4 L | t1/2 (terminal) [3, 10]: 15.02 days | day of peak lymphocytosis ([4]; cycle 1): ≤ 4 days | increase in the absolute lymphocyte count (ALC) ([4]; first three of four patients with CLL, first cycle of UCN-01 alone): 2.0–2.7 fold | patients with lymphocytosis following UCN-01 ([4]; in vivo): 15 of 18 | Peak value of apoptosis (annexin V-positive cells) ([5]; day 4 of cycle 1): 15% | Peak value of apoptosis (annexin V-positive cells) ([5]; day 28 of cycle 1): 8% | apoptotic B cells positive for CD19 and annexin V ([5]; patient 10, Figure 2 (B), low level): 2.6% | apoptotic B cells positive for CD19 and annexin V ([5]; patient 17, Figure 2 (C), low level): 3.8% | apoptotic B cells positive for CD19 and annexin V ([5]; patient 17, Figure 2 (E), high level): 38.9% | MTD / recommended phase II dose ([6]; 3-day infusion): 42.5 mg/m^2/day | grade 4 hyperglycemia, patients ([6]; 42.5 dose level, complicated by steroids): 1/9 | significant hematopoietic toxicity [6]: None of the patients had significant hematopoietic toxicity | dose level at which DLT (> grade 3) occurred ([6]; nausea/vomiting, hyperglycemia, transient hypoxia): 53 mg/m^2/ day | objective responses [7]: no objective responses | toxicities noted [7]: grade 1–2 nausea, vomiting, hyperglycemia, and hypotension
